From ChEMBL document CHEMBL5715950, “Characterization of molecular and cellular functions of the cyclin-dependent kinase CDK9 using a novel specific inhibitor” (Br J Pharmacol, 2014)
Active and inactive are the calls of the source. No cut-off for these calls is given here.

Assays:
[1] = biological target: Cyclin-dependent kinase 4/cyclin D1 (Homo sapiens, UniProt P11802); test: Inhibition of CDK4/Cyclin D1 (unknown origin) using ULight MBP peptide as substrate in presence of ATP incubated for 1 hr by FRET based LANCE Ultra KinaSelect screen assay; assay type: protein-complex assay
[2] = Displacement of kinase tracer 236 from CDK2/Cyclin A (unknown origin) assessed as dissociation constant incubated for 1 hr by LanthScreen Eu kinase binding assay; set-up: species or system Homo sapiens
[3] = biological target: CDK9/cyclin T1 (Homo sapiens) (UniProt O60563+P50750); test: Inhibition of CDK9/Cyclin T1 (unknown origin) assessed as residual activity at 10 uM incubated for 120 mins in presence of 33P-ATP by radiometric kinase assay relative to control; assay type: protein-complex assay
[4] = biological target: Mitogen-activated protein kinase kinase kinase kinase 4 (Homo sapiens, UniProt O95819); test: Inhibition of MAP4K4 (unknown origin) assessed as residual activity at 10 uM incubated for 120 mins in presence of 33P-ATP by radiometric kinase assay relative to control
[5] = biological target: Tyrosine-protein kinase ABL2 (Homo sapiens, UniProt P42684); test: Inhibition of ABL2 (unknown origin) assessed as residual activity at 10 uM incubated for 120 mins in presence of 33P-ATP by radiometric kinase assay relative to control
[6] = Inhibition of transcription in human HEK293T cells nuclear extract fused with Gal4-VP16 at 4 uM in presence of ATP by phosphorimaging analysis; assay type: functional; details: HEK-293T
Summary of the method: (§1)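 In vitro transcription from the adenovirus core promoter (Gal-ML, 380 bp G-free cassette), soluble or bead-immobilised template, using HEK293T nuclear extract supplemented with recombinant Gal4-VP16. ATP 60 μM (low), 100 μM, or 500 μM (high); magnesium varied in one series. Transcripts quantified by phosphorimaging.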

HEK-293T = test: Inhibition of transcription in human HEK293T cells nuclear extract fused with Gal4-VP16 at 10 uM in presence of ATP and MgCl2 by phosphorimaging analysis; assay type: functional, subcellular; details: Nucleus; summary of the method: as §1
[7] = biological target: Glycogen synthase kinase-3 alpha (Homo sapiens, UniProt P49840); test: Inhibition of GSK3A (unknown origin) incubated for 120 mins in presence of 33P-ATP by radiometric kinase assay
[8] = biological target: Cyclin-dependent kinase 9 (Homo sapiens) (UniProt P50750); test: Inhibition of CDK9 in human HeLa cells assessed as downregulation of Serine 2 phosphorylation by measuring fold decrease at 10 uM incubated for 60 mins by Western blotting analysis; assay type: cell-based
HeLa [9] = test: Induction of apoptosis in human HeLa cells at > 2 uM incubated for 24 hrs by Annexin V-FITC/PI staining based flow cytometric analysis; assay type: functional, cell-based
Summary of the method: (§2)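 Cells grown at 37°C, 5% CO2 (A549, HeLa, MCF7 in DMEM high glucose; HCT116 in McCoy's 5A; THP1 and primary AML M4 apheresis blasts in RPMI1640), exposed to inhibitor or DMSO for 24 h. Apoptotic fraction by flow cytometry after annexin V-fluorescein/propidium iodide double staining. Means ± SD of three biological replicates; AML blasts from one patient, three technical replicates. Student's t-test versus DMSO/untreated.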

HCT 116 TP53(-/-) = test: Induction of apoptosis in human HCT116-p53-null cells at 10 uM incubated for 24 hrs by Annexin V-FITC/PI staining based flow cytometric analysis; assay type: functional, cell-based; summary of the method: as §2
[10] = biological target: Cyclin-dependent kinase 9 (Homo sapiens) (UniProt P50750); test: Inhibition of CDK9 in human A549 cells assessed as downregulation of p21 mRNA expression at 1 to 10 uM incubated for 90 mins by RT-qPCR analysis relative to control; assay type: cell-based; details: dose 1-10 µM
[11] = biological target: Cyclin-dependent kinase 9 (Homo sapiens) (UniProt P50750); test: Inhibition of CDK9 in human A549 cells assessed as downregulation of PLK2 mRNA expression at 1 to 10 uM incubated for 90 mins by RT-qPCR analysis relative to control; assay type: cell-based; details: dose 1-10 µM
[12] = biological target: Cyclin-dependent kinase 9 (Homo sapiens) (UniProt P50750); test: Inhibition of CDK9 in human A549 cells assessed as downregulation of CCND1 mRNA expression at 1 to 10 uM incubated for 90 mins by RT-qPCR analysis relative to control; assay type: cell-based; details: dose 1-10 µM
[13] = biological target: Cyclin-dependent kinase 9 (Homo sapiens) (UniProt P50750); test: Inhibition of CDK9 in human A549 cells assessed as downregulation of p21 mRNA expression at 2 to 6 uM incubated for 90 mins by RT-qPCR analysis relative to control; assay type: cell-based; details: dose 2-6 µM
[14] = biological target: Cyclin-dependent kinase 9 (Homo sapiens) (UniProt P50750); test: Inhibition of CDK9 in human A549 cells assessed as downregulation of PLK2 mRNA expression at 2 to 6 uM incubated for 90 mins by RT-qPCR analysis relative to control; assay type: cell-based; details: dose 2-6 µM
[15] = biological target: Cyclin-dependent kinase 9 (Homo sapiens) (UniProt P50750); test: Inhibition of CDK9 in human A549 cells assessed as downregulation of GAPDH mRNA expression at 2 to 6 uM incubated for 90 mins by RT-qPCR analysis relative to control; assay type: cell-based; details: dose 2-6 µM
HeLa [16] = test: Inhibition of RNA synthesis in human HeLa cells stably transfected with luciferase reporter gene at 10 uM incubated for 30 mins followed by doxycycline addition and measured after 60 mins by RT-qPCR analysis relative to control; assay type: functional; details: 1.5 h, time 90 min
Summary of the method: (§3)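 Stably transfected HeLa cells carrying a tetracycline-inducible luciferase reporter: inhibitor or DMSO for 30 min, then 1 μg/mL doxycycline for 60 min. De novo reporter transcripts measured by RT-qPCR.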

HeLa [17] = test: Inhibition of RNA synthesis in human HeLa cells stably transfected with luciferase reporter gene incubated for 30 mins followed by doxycycline addition and measured after 60 mins by RT-qPCR analysis; assay type: functional, cell-based; details: time 90.0 min; summary of the method: as §3
HeLa [18] = test: Inhibition of RNA synthesis in human HeLa cells stably transfected with luciferase reporter gene at 2 uM incubated for 30 mins followed by doxycycline addition and measured after 60 mins by RT-qPCR analysis relative to control; assay type: functional; details: 1.5 h, time 90 min; summary of the method: as §3
[19] = biological target: Cyclin-dependent kinase 9 (Homo sapiens) (UniProt P50750); test: Inhibition of CDK9 in human THP-1 cells assessed as downregulation of RPL31 mRNA expression by RT-qPCR analysis; assay type: cell-based
[20] = biological target: Cyclin-dependent kinase 9 (Homo sapiens) (UniProt P50750); test: Inhibition of CDK9 in human HeLa cells assessed as upregulation of RNAPII expression at 10 uM incubated for 1 hr by chromatin immunoprecipitation assay; assay type: cell-based
[21] = biological target: Cyclin-dependent kinase 9 (Homo sapiens) (UniProt P50750); test: Inhibition of CDK9 in human HeLa cells assessed as upregulation of serine 2 phosphorylation at 10 uM incubated for 1 hr by chromatin immunoprecipitation assay; assay type: cell-based
[22] = Transcription level in human HeLa cells nuclear extract fused with Gal4-VP16 at 10 uM in presence of ATP by phosphorimaging analysis relative to control
A549 = test: Transcription level in human A549 cells nuclear extract fused with Gal4-VP16 at 10 uM in presence of ATP by phosphorimaging analysis relative to control
[23] = Transcription level in human HCT-116 cells nuclear extract fused with Gal4-VP16 at 10 uM in presence of ATP by phosphorimaging analysis relative to control
[24] = Transcription level in human HEK293T cells nuclear extract fused with Gal4-VP16 at 10 uM in presence of ATP by phosphorimaging analysis relative to control; details: HEK-293T

Cyclin-dependent kinase 9 (Homo sapiens), sequence (P50750 whole entry): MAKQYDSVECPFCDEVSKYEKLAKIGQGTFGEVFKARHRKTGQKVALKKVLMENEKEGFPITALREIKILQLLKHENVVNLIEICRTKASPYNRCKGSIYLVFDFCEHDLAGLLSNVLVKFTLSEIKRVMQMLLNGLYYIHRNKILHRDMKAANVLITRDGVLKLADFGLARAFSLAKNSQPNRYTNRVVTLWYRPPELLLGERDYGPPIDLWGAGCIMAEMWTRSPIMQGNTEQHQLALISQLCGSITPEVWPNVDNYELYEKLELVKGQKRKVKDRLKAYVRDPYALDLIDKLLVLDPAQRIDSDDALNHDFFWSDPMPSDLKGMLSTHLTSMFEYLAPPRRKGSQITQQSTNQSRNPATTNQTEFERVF
Tyrosine-protein kinase ABL2, sequence (P42684 whole entry, the tested form may be a part): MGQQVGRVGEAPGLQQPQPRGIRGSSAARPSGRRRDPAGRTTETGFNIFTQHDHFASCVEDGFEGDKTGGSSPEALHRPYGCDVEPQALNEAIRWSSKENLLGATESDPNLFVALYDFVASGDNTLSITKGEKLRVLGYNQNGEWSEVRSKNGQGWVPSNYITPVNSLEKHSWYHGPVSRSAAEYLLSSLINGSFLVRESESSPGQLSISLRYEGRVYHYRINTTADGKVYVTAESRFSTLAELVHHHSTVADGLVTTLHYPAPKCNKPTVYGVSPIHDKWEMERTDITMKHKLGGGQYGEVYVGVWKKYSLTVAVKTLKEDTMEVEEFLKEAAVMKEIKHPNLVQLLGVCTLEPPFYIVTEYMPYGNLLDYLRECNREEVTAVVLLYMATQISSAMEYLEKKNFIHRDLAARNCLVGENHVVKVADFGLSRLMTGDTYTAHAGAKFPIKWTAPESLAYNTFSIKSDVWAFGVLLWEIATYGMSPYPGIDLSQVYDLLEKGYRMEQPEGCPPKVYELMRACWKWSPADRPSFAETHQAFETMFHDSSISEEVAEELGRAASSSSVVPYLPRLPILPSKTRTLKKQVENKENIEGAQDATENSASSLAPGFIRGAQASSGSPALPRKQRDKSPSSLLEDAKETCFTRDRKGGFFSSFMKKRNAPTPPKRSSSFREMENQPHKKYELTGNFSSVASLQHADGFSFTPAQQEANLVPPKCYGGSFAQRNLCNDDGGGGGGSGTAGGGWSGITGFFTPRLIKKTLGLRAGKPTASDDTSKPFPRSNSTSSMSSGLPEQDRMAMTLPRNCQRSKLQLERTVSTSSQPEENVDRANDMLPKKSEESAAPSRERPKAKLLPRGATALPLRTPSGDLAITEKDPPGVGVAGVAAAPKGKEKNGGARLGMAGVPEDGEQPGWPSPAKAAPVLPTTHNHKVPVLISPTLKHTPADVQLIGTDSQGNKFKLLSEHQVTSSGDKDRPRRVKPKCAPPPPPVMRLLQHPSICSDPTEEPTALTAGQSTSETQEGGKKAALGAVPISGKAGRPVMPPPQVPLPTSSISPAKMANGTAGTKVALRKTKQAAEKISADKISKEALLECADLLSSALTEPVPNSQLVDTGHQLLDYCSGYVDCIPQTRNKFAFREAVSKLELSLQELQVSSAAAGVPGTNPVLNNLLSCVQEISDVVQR
Mitogen-activated protein kinase kinase kinase kinase 4, sequence (O95819 2-1239 limits assumed): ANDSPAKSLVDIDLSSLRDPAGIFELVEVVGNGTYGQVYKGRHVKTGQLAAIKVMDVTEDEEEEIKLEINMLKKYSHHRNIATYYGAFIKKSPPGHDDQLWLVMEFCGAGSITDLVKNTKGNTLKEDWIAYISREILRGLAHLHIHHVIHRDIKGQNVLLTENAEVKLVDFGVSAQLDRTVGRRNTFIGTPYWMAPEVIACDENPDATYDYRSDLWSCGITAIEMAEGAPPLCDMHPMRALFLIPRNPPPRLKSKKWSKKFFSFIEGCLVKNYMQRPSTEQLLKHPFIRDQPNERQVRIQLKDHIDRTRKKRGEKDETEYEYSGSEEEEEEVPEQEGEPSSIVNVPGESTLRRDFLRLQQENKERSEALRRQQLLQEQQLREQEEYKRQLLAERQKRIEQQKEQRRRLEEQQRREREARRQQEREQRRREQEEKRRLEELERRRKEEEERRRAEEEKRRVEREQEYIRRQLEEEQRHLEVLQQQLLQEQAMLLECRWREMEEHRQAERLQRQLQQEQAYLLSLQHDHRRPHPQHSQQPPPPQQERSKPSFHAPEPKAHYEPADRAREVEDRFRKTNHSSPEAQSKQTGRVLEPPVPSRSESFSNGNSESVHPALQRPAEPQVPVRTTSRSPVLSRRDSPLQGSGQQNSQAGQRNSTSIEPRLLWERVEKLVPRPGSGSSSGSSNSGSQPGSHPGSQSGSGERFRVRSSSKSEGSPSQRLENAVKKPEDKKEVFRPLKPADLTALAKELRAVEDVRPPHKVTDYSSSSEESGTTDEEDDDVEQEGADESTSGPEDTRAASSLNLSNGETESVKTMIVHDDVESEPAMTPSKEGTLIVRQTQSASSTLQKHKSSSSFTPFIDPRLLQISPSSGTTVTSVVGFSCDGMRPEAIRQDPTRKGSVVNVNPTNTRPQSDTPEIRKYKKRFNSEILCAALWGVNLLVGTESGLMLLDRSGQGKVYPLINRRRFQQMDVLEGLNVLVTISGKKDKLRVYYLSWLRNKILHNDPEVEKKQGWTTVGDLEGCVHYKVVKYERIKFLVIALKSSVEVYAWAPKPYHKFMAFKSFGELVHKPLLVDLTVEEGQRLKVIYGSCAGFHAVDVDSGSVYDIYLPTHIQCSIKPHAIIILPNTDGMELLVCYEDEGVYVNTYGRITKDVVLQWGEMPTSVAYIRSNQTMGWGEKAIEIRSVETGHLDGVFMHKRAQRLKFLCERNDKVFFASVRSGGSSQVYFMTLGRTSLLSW
Glycogen synthase kinase-3 alpha, sequence (P49840 whole entry): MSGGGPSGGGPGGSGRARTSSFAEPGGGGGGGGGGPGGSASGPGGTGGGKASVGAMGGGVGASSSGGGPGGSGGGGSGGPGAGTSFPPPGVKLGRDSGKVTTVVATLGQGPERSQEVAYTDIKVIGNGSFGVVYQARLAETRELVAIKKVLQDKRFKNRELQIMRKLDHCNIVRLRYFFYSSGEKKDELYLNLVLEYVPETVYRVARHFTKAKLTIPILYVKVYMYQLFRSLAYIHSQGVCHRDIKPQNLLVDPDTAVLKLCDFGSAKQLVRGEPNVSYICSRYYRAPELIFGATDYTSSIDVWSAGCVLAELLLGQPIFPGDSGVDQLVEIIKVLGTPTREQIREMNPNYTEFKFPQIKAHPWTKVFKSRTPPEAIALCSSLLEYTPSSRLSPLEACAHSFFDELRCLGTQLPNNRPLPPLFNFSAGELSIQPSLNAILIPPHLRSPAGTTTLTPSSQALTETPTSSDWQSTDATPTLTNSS
Cyclin-dependent kinase 4/cyclin D1, sequence (P11802 whole entry): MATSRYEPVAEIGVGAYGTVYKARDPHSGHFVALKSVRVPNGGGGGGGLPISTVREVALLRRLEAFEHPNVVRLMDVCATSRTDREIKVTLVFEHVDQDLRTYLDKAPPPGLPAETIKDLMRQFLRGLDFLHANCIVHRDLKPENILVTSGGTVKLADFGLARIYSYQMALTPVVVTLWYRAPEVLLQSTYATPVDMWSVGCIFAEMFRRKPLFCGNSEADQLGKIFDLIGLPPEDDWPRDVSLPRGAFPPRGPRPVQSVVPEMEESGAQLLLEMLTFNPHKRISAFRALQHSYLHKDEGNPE
Cyclin-dependent kinase 4/cyclin D1, sequence (P24385 whole entry, further chain): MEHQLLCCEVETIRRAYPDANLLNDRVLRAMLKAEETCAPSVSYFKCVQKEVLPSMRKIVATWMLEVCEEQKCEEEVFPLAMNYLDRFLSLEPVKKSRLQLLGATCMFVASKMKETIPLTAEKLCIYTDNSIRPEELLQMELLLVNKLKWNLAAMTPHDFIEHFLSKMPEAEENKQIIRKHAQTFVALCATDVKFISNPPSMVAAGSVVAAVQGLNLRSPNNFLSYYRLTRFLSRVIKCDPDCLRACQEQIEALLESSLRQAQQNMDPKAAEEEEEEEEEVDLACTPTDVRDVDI

COc1ccccc1-c1cc(Nc2cccc(NS(C)(=O)=O)c2)ncn1
IC50 [1]: 9240 nM | Kd [2]: 1010 nM | Activity [3]: 6% | Activity [4]: 17.5% | Activity [5]: 27% | inhibition at 4 µM [6]: 50% | inhibition (HEK-293T): inactive | IC50 [7]: 1460 nM | fold change (FC) [8]: 1.6 | Activity (HeLa [9]): Active | Activity (HCT 116 TP53(-/-)): Active | inhibition [10]: 50% | inhibition [11]: 50% | inhibition [12]: 50% | inhibition [13]: 50% | inhibition [14]: 50% | inhibition [15]: 50% | inhibition at 10 µM (HeLa [16]): 80% | inhibition (HeLa [17]): Dose-Dependent Effect | inhibition at 2 µM (HeLa [18]): 50% | inhibition [19]: Active | inhibition [20]: Active | inhibition [21]: Active | level, % of control at 10 µM [22]: 20% | level, % of control at 10 µM (A549): 20% | level, % of control at 10 µM [23]: 20% | level, % of control at 10 µM [24]: 20%
